Measurements taken from ChEMBL document CHEMBL5149984, “Discovery of HN37 as a Potent and Chemically Stable Antiepileptic Drug Candidate” (J Med Chem, 2021).

Key:
[1] = Neurotoxicity in Kunming mouse assessed as motor impairment rate at 250 mg/kg, po after 1 hr by rotarod test; format: toxicity, organism-based; settings: in vivo
Outline: (§1)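 Male KM mice dosed intragastrically with compound freshly suspended in 0.5% CMC-Na. Rotarod performance scored 1 h after dosing as the fraction of animals showing motor impairment. Fisher's exact test versus vehicle; TD50 from nonlinear dose−response fit.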

[2] = Clearance in Kunming mouse plasma at 2 mg/kg, iv measured upto 24 hrs by LC-MS/MS method; format: ADME, organism-based
Outline: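 Male KM mice fasted 12 h before and 2 h after iv dosing at 2 mg/kg (oral formulation of 5% DMSO/5% Tween 80/saline diluted with saline containing 1% Tween 80); n = 3 per time point. Blood from the retro-orbital venous plexus at 0.083–24 h; plasma extracted with acetonitrile plus internal standard and analysed by LC−MS/MS.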

[3] = biological target: T1, Potassium voltage-gated channel subfamily KQT member 4 (Homo sapiens) (UniProt P56696); assay: Agonist activity at human KCNQ4 channel expressed in CHO cells assessed as amplitude change of outward current at 0.1 uM by patch clamp method; format: cell-based; settings: filed as agonist
T1 sequence (whole entry): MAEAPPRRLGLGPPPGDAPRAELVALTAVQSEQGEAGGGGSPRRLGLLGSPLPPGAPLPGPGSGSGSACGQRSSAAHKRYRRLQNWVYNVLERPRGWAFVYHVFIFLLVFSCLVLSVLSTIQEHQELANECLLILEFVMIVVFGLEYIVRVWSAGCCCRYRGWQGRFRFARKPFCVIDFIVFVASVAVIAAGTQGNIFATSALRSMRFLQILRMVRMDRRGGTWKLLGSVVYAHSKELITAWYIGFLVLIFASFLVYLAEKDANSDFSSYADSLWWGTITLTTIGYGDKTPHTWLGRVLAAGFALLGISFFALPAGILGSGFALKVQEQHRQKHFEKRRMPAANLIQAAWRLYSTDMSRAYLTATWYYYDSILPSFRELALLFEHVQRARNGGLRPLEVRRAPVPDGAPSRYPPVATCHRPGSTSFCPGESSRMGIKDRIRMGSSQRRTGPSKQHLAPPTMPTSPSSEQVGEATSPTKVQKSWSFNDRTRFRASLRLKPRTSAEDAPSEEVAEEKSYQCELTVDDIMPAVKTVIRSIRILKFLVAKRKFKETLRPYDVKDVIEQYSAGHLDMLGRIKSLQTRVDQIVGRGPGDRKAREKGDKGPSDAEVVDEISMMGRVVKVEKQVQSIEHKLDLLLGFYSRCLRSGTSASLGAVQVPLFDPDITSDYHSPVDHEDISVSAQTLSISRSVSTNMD
Outline: (§2)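 Whole-cell patch clamp at room temperature on CHO cells (DMEM/F12, 10% FBS) transiently co-transfected with EGFP and hKCNQ1, rKCNQ2, rKCNQ3 A278T, hKCNQ4 or hKCNQ5; KCNQ2/3 at 1:1 cDNA ratio. Pipette solution 145 mM KCl, 5 mM MgATP, pH 7.3; bath 140 mM NaCl, 5 mM KCl, pH 7.4, under perfusion. V1/2 from Boltzmann fits; I/I0 is current amplitude with versus without compound; n = 4−6.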

CHO = assay: Agonist activity at rat KCNQ3 A278T mutant expressed in CHO cells assessed as shift of half voltage of maximal activation at 0.1 uM by patch clamp method; format: cell-based; settings: filed as agonist; outline: as §2
CYP3A4 = CYP3A4 (Homo sapiens, UniProt P08684); assay: Ratio of IC50 for human liver microsome CYP3A4 using testosterone as substrate in absence of NADPH to IC50 for human liver microsome CYP3A4 using testosterone as substrate in presence of NADPH; settings: liver microsomes, probe testosterone, read-out: Ratio IC50
Outline: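 Human liver microsomes preincubated 0.5 h with 0.10−50 μM compound, with or without NADPH, then CYP-specific probe substrates added (CYP3A4 with midazolam 1′-hydroxylation and with testosterone 6β-hydroxylation). Metabolites quantified by LC−MS/MS; % activity remaining computed against no-compound control. IC50 fitted by Probit model; ratio = IC50(−NADPH)/IC50(+NADPH).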

Cytochrome P450 2C8 = Cytochrome P450 2C8 (Homo sapiens, UniProt P10632); assay: Time dependent inhibition of human liver microsome CYP2C8 preincubated for 0.5 hrs in absence of NADPH followed by substrate addition by LC-MS/MS method; format: ADME, microsomes
Outline: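 Human liver microsomes preincubated 0.5 h with 0.10–50 μM test compound, with or without NADPH, then CYP-specific probe substrate added and incubation continued. Metabolite measured by LC-MS/MS; % activity remaining relative to no-compound control; IC50 fitted by Probit model. For CYP3A4, midazolam 1′-hydroxylation and testosterone 6β-hydroxylation were read separately.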

Brain = assay: Anticonvulsant activity in MES induced Kunming mouse model of seizure assessed as EC50 in brain; format: functional, tissue-based
[4] = Ratio of TC50 for Kunming mouse to EC50 for anticonvulsant activity in Kunming mouse; format: toxicity
Outline: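 Male KM mice dosed orally in 0.5% CMC-Na and killed straight after the 1 h MES or rotarod test. Brain and plasma levels measured by LC−MS/MS. EC50 and TC50 fitted by nonlinear regression of protection or motor impairment against mean brain concentration; ratio = TC50,brain/EC50,brain.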

[5] = Cmax in Sprague-Dawley rat at 2 mg/kg, po measured upto 24 hrs by LC-MS/MS method; format: ADME, organism-based; design: time < 24 hrs, dose 2 mg/kg, route po; settings: in vivo
Outline: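 Male SD rats (180−220 g) dosed orally at 2, 6 or 20 mg/kg in escalating fashion, handled as in the mouse study: 12 h fast, acetonitrile extraction of plasma, LC−MS/MS quantification. AUC0−t by trapezoidal method to the last measurable concentration.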

[6] = biological target: Potassium voltage-gated channel subfamily KQT member 2 (Rattus norvegicus) (UniProt O88943); assay: Agonist activity at rat KCNQ2 channel expressed in CHO cells assessed as shift of half voltage of maximal activation at 0.1 uM by patch clamp method; format: cell-based; settings: filed as agonist; outline: as §2
[7] = Ratio of AUC(0 to t) in Sprague-Dawley rat brain to plasma at 6 mg/kg, po measured upto 24 hrs by LC-MS/MS method; format: ADME, organism-based; settings: brain and plasma
Outline: (§3)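 Male SD rats (180−220 g) given single oral doses of 2, 6 and 20 mg/kg; handled as in the mouse PK study (fasted 12 h before and 2 h after dosing, 5% DMSO/5% Tween 80/90% saline formulation). In a separate 6 mg/kg p.o. set, blood and brain were sampled together. Plasma and brain levels by LC−MS/MS.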

[8] = Half life in Sprague-Dawley rat at 6 mg/kg, po measured upto 24 hrs by LC-MS/MS method; format: ADME, organism-based; settings: in vivo; outline: as §3
CYP2C9 = CYP2C9 (Homo sapiens, UniProt P11712); assay: Inhibition of human liver microsome CYP2C9 at 0.10 to 50 uM preincubated with NADPH for 0.5 hrs followed by substrate addition by LC-MS/MS method relative to control; format: ADME; settings: liver microsomes, dose 0.1-50 µM
[9] = Neurotoxicity in Kunming mouse assessed as motor impairment rate at 90 mg/kg, po after 1 hr by rotarod test; format: toxicity, organism-based; settings: in vivo; outline: as §1
[10] = Metabolic stability in mouse liver microsomes assessed as intrinsic clearance; format: ADME, Microsome; settings: read-out: CLH

Sequence of CYP3A4 (P08684 whole entry): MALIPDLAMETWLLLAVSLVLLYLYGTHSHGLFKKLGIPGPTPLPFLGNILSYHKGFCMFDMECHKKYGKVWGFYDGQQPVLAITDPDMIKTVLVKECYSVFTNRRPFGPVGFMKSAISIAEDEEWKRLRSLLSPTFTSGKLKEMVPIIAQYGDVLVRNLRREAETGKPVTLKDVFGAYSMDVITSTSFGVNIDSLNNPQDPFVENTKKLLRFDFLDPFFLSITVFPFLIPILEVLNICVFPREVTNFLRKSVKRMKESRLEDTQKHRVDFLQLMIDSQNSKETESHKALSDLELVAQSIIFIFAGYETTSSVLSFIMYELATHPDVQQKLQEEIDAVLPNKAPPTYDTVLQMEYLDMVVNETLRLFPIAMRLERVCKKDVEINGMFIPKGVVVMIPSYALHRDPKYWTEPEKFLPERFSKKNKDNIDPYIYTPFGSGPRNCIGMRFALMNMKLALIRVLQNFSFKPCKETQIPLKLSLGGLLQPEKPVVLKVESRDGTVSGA
Sequence of CYP2C9 (P11712 whole entry): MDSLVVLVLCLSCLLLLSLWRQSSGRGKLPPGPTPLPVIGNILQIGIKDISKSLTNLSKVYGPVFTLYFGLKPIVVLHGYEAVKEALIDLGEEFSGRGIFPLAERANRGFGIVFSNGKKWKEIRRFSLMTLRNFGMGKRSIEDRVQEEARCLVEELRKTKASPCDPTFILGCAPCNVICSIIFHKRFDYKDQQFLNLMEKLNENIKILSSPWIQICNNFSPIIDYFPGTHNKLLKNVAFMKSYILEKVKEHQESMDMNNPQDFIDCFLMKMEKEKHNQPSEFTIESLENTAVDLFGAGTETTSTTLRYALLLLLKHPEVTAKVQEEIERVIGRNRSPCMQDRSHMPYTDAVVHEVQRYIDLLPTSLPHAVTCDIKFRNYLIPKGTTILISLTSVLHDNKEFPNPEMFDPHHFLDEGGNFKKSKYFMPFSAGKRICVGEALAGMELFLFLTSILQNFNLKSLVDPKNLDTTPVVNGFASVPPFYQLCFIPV
Sequence of Potassium voltage-gated channel subfamily KQT member 2 (Rattus norvegicus) (O88943 whole entry): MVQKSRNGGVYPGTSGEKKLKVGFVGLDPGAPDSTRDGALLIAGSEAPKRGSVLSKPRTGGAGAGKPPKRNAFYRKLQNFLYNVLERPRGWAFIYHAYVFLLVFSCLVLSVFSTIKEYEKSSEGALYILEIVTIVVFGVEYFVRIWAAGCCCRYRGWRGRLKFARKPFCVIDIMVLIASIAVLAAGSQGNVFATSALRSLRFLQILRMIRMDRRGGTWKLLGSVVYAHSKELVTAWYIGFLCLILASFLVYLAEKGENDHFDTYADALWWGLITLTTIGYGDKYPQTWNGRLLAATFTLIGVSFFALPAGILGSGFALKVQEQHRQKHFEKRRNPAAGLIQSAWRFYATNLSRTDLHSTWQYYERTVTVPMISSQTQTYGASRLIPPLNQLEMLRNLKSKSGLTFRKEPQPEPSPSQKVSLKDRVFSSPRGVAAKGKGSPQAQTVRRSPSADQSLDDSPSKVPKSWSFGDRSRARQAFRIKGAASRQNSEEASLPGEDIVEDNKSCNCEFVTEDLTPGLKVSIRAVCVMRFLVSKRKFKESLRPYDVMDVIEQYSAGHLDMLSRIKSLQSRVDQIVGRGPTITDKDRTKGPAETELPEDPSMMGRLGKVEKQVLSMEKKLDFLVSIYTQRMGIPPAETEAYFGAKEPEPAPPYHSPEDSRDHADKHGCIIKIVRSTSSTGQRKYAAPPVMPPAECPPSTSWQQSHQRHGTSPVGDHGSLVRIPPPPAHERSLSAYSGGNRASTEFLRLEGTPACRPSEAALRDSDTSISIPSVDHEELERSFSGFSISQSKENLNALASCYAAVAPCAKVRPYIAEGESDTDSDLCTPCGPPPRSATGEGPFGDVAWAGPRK
Sequence of Cytochrome P450 2C8 (P10632 whole entry): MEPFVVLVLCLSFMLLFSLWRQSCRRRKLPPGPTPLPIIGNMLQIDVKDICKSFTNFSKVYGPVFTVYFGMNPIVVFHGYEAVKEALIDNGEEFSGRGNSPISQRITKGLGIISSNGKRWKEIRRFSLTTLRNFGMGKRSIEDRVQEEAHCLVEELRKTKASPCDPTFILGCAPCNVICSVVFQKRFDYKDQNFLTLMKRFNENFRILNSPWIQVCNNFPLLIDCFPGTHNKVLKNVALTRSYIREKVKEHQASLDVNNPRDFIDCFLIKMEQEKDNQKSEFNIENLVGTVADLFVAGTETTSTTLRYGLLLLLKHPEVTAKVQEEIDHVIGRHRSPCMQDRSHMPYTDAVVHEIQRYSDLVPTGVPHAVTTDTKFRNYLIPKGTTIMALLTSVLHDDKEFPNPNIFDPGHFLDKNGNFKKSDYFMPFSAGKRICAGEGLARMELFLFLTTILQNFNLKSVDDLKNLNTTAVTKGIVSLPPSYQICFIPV

Structure (SMILES)	Activity [1] [%]	clearance [2] [mL/min/kg]	Activity [3]	Activity (CHO) [mV]	IC50 shift (CYP3A4)	IC50 (Cytochrome P450 2C8) [µM]	EC50 (Brain) [µM]	selectivity ratio [4]	Cmax [5] [ng/mL]	Activity [6] [mV]	Kp at 24 h [7]	half-life [8] [h]	inhibition at 0.5 h, up to 50 µM (CYP2C9) [%]	Activity [9] [%]	CLint scaled [10] [mL/min/kg]
CCOC(=O)Nc1ccc(NCc2ccc(F)cc2)cc1N [EZOGABINE]	62.5	–	–	–	–	–	–	–	–	–	–	–	–	–	–
C#CCN(Cc1ccc(F)cc1)c1cc(C)c(NC(=O)OC)c(C)c1	–	61.3	3.76	-43.1	< 1.5	225	0.07	49.6	88.2	-35.6	2.86	2.36	< 25	62.5	438
